Test results: ChEMBL document CHEMBL1240420, “Synthesis and biological evaluation of cinnamido linked pyrrolo[2,1-c][1,4]benzodiazepines as antimitotic agents” (Eur J Med Chem, 2010)

How the values were obtained:
Assay type in all cases: functional
[1] = test system: OVCAR-4; assay: Cytotoxicity against human OVCAR4 cells after 48 hrs by SRB assay; conditions: OVCAR-4, 48 h
[2] = test system: IGROV-1; assay: Cytotoxicity against human IGROV1 cells after 48 hrs by SRB assay; conditions: IGROV-1, 48 h
[3] = test system: MDA-MB-231; assay: Cytotoxicity against human MDA-MB-231 cells after 48 hrs by SRB assay; conditions: MDA-MB-231, 48 h
[4] = test system: ACHN; assay: Cytotoxicity against human ACHN cells after 48 hrs by SRB assay
[5] = test system: OVCAR-8; assay: Cytotoxicity against human OVCAR8 cells after 48 hrs by SRB assay; conditions: OVCAR-8, 48 h
[6] = test system: HCC 2998; assay: Cytotoxicity against human HCC2998 cells after 48 hrs by SRB assay; conditions: HCC 2998, 48 h
[7] = test system: HOP-62; assay: Cytotoxicity against human HOP62 cells after 48 hrs by SRB assay; conditions: HOP-62, 48 h
Summary of the method: (§1)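 Cells were grown in RPMI 1640 with 10% FBS and 2 mM L-glutamine, plated 24 h before dosing, then given continuous 48 h exposure at 0.1, 1, 10 and 100 µM in triplicate wells. Cells were fixed with cold TCA (10% final, 60 min, 4 °C), stained with 0.4% SRB in 1% acetic acid for 20 min, eluted with 10 mM Tris base, and read at 540/690 nm. GI50 was taken from [(Ti−Tz)/(C−Tz)]×100 = 50; three determinations were averaged.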

[8] = test system: SW-620; assay: Cytotoxicity against human SW620 cells after 48 hrs by SRB assay; conditions: SW-620, 48 h
[9] = test system: SF-268; assay: Cytotoxicity against human SF268 cells after 48 hrs by SRB assay; conditions: SF-268, 48 h
[10] = test system: NCI-H226; assay: Cytotoxicity against human NCI-H226 cells after 48 hrs by SRB assay; conditions: NCI-H226, 48 h
[11] = test system: HL-60(TB); assay: Cytotoxicity against human HL-60(TB) cells after 48 hrs by SRB assay; conditions: HL-60, 48 h
[12] = test system: NCI/ADR-RES; assay: Cytotoxicity against human NCI/ADR-RES cells after 48 hrs by SRB assay
[13] = test system: UACC-257; assay: Cytotoxicity against human UACC257 cells after 48 hrs by SRB assay; conditions: UACC-257, 48 h
[14] = test system: U-251; assay: Cytotoxicity against human U251 cells after 48 hrs by SRB assay; conditions: U-251, 48 h
[15] = test system: SF-539; assay: Cytotoxicity against human SF539 cells after 48 hrs by SRB assay; conditions: SF-539, 48 h
[16] = test system: M14; assay: Cytotoxicity against human M14 cells after 48 hrs by SRB assay; conditions: M14, 48 h
[17] = test system: A549; assay: Cytotoxicity against human A549 cells after 48 hrs by SRB assay; conditions: A549, 48 h; summary of the method: as §1
[18] = test system: SK-MEL-2; assay: Cytotoxicity against human SK-MEL-2 cells after 48 hrs by SRB assay; conditions: SK-MEL-2, 48 h
[19] = test system: KM12; assay: Cytotoxicity against human KM12 cells after 48 hrs by SRB assay; conditions: KM12, 48 h
[20] = test system: MCF7; assay: Cytotoxicity against human MCF7 cells after 48 hrs by SRB assay; conditions: MCF7, 48 h; summary of the method: as §1
[21] = test system: 786-0; assay: Cytotoxicity against human 786-0 cells after 48 hrs by SRB assay; conditions: 786-0, 48 h
[22] = test system: UO-31; assay: Cytotoxicity against human UO31 cells after 48 hrs by SRB assay; conditions: UO-31, 48 h
[23] = test system: SF-295; assay: Cytotoxicity against human SF295 cells after 48 hrs by SRB assay; conditions: SF-295, 48 h
[24] = test system: NCI-H23; assay: Cytotoxicity against human NCI-H23 cells after 48 hrs by SRB assay; conditions: NCI-H23, 48 h
[25] = Cytotoxicity against human Hs 578T cells after 48 hrs by SRB assay
[26] = test system: HCT-116; assay: Cytotoxicity against human HCT116 cells after 48 hrs by SRB assay; conditions: HCT-116, 48 h
[27] = test system: COLO 205; assay: Cytotoxicity against human COLO205 cells after 48 hrs by SRB assay; conditions: COLO 205, 48 h; summary of the method: as §1
[28] = test system: HCT-15; assay: Cytotoxicity against human HCT15 cells after 48 hrs by SRB assay; conditions: HCT-15, 48 h
[29] = test system: CCRF-CEM; assay: Cytotoxicity against human CCRF-CEM cells after 48 hrs by SRB assay
[30] = test system: SN12C; assay: Cytotoxicity against human SN12C cells after 48 hrs by SRB assay
[31] = test system: TK-10; assay: Cytotoxicity against human TK10 cells after 48 hrs by SRB assay; conditions: TK-10, 48 h
[32] = test system: DU-145; assay: Cytotoxicity against human DU145 cells after 48 hrs by SRB assay; conditions: DU-145, 48 h
[33] = test system: SR; assay: Cytotoxicity against human SR cells after 48 hrs by SRB assay
[34] = test system: K562; assay: Cytotoxicity against human K562 cells after 48 hrs by SRB assay; conditions: K562, 48 h
[35] = test system: MOLT-4; assay: Cytotoxicity against human MOLT4 cells after 48 hrs by SRB assay; conditions: MOLT-4, 48 h
[36] = test system: SK-MEL-5; assay: Cytotoxicity against human SK-MEL-5 cells after 48 hrs by SRB assay; conditions: SK-MEL-5, 48 h
[37] = test system: BT-549; assay: Cytotoxicity against human BT549 cells after 48 hrs by SRB assay; conditions: BT-549, 48 h
[38] = test system: MDA-MB-468; assay: Cytotoxicity against human MDA-MB-468 cells after 48 hrs by SRB assay; conditions: MDA-MB-468, 48 h
[39] = test system: Malme-3M; assay: Cytotoxicity against human MALME-3M cells after 48 hrs by SRB assay
[40] = test system: SNB-19; assay: Cytotoxicity against human SNB19 cells after 48 hrs by SRB assay; conditions: SNB-19, 48 h
[41] = test system: A498; assay: Cytotoxicity against human A498 cells after 48 hrs by SRB assay; conditions: A498, 48 h
[42] = test system: NCI-H322M; assay: Cytotoxicity against human NCI-H322M cells after 48 hrs by SRB assay
[43] = test system: SNB-75; assay: Cytotoxicity against human SNB75 cells after 48 hrs by SRB assay; conditions: SNB-75, 48 h
[44] = test system: MDA-MB-435; assay: Cytotoxicity against human MDA-MB-435 cells after 48 hrs by SRB assay; conditions: MDA-MB-435, 48 h
[45] = test system: HOP-92; assay: Cytotoxicity against human HOP92 cells after 48 hrs by SRB assay; conditions: HOP-92, 48 h
[46] = test system: SK-MEL-28; assay: Cytotoxicity against human SK-MEL-28 cells after 48 hrs by SRB assay; conditions: SK-MEL-28, 48 h
[47] = test system: RXF 393; assay: Cytotoxicity against human […] cells after 48 hrs by SRB assay; conditions: RXF 393, 48 h
[48] = test system: OVCAR-5; assay: Cytotoxicity against human OVCAR5 cells after 48 hrs by SRB assay; conditions: OVCAR-5, 48 h
[49] = test system: NCI-H522; assay: Cytotoxicity against human NCI-H522 cells after 48 hrs by SRB assay; conditions: NCI-H522, 48 h
[50] = test system: NCI-H460; assay: Cytotoxicity against human NCI-H460 cells after 48 hrs by SRB assay; conditions: NCI-H460, 48 h
[51] = test system: LOX IMVI; assay: Cytotoxicity against human LOXIMVI cells after 48 hrs by SRB assay
[52] = test system: HT-29; assay: Cytotoxicity against human HT-29 cells after 48 hrs by SRB assay; conditions: HT-29, 48 h
[53] = test system: CAKI-1; assay: Cytotoxicity against human Caki1 cells after 48 hrs by SRB assay; conditions: CAKI-1, 48 h
[54] = test system: EKVX; assay: Cytotoxicity against human EKVX cells after 48 hrs by SRB assay
[55] = test system: T47D; assay: Cytotoxicity against human T47D cells after 48 hrs by SRB assay
[56] = test system: PC-3; assay: Cytotoxicity against human PC3 cells after 48 hrs by SRB assay; conditions: PC-3, 48 h; summary of the method: as §1
[57] = test system: SK-OV-3; assay: Cytotoxicity against human SKOV3 cells after 48 hrs by SRB assay; conditions: SK-OV-3, 48 h
[58] = test system: UACC-62; assay: Cytotoxicity against human UACC62 cells after 48 hrs by SRB assay; conditions: UACC-62, 48 h
[59] = test system: OVCAR-3; assay: Cytotoxicity against human OVCAR-3 cells after 48 hrs by SRB assay; conditions: OVCAR-3, 48 h

COc1cc(/C=C/C(=O)N2CCN(C(=O)c3cc(OC)c(OC)c(OC)c3)CC2)ccc1OCCCOc1cc2c(cc1OC)C(=O)N1CCC[C@H]1C=N2
GI50 [1]: 1070 nM | GI50 [2]: 240 nM | GI50 [3]: 230 nM | GI50 [4]: 2540 nM | GI50 [5]: 450 nM | GI50 [6]: 240 nM | GI50 [7]: 230 nM | GI50 [8]: 170 nM | GI50 [9]: 240 nM | GI50 [10]: 310 nM | GI50 [11]: 180 nM | GI50 [12]: 8910 nM | GI50 [13]: 350 nM | GI50 [14]: 180 nM | GI50 [15]: 240 nM | GI50 [16]: 320 nM | GI50 [17]: 1890 nM | GI50 [18]: 260 nM | GI50 [19]: 210 nM | GI50 [20]: 80 nM | GI50 [21]: 270 nM | GI50 [22]: 2590 nM | GI50 [23]: 310 nM | GI50 [24]: 260 nM | GI50 [25]: 230 nM | GI50 [26]: 170 nM | GI50 [27]: 190 nM | GI50 [28]: 2980 nM | GI50 [29]: 80 nM | GI50 [30]: 270 nM | GI50 [31]: 290 nM | GI50 [32]: 330 nM | GI50 [33]: 280 nM | GI50 [34]: 690 nM | GI50 [35]: 230 nM | GI50 [36]: 190 nM | GI50 [37]: 150 nM | GI50 [38]: 70 nM | GI50 [39]: 170 nM | GI50 [40]: 380 nM | GI50 [41]: 190 nM | GI50 [42]: 340 nM | GI50 [43]: 210 nM | GI50 [44]: 180 nM | GI50 [45]: 490 nM | GI50 [46]: 200 nM | GI50 [47]: 540 nM | GI50 [48]: 290 nM | GI50 [49]: 60 nM | GI50 [50]: 240 nM | GI50 [51]: 240 nM | GI50 [52]: 260 nM | GI50 [53]: 2110 nM | GI50 [54]: 720 nM | GI50 [55]: 230 nM | GI50 [56]: 730 nM | GI50 [57]: 610 nM | GI50 [58]: 160 nM | GI50 [59]: 210 nM
